# Columns and labels:
# Assay type in all cases: functional
# Streptococcus pyogenes = experiment: Antibacterial activity against Streptococcus pyogenes
# In short: (§1)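 Broth microdilution MIC per CLSI guidelines in Mueller-Hinton broth: serial 2-fold dilutions, inoculum 5 × 10⁵ CFU/mL in equal volume, 35 °C for 16-20 h. MIC = lowest concentration with no visible turbidity. Recent clinical isolates (43 total, Gram-positive and Gram-negative); values given as MIC ranges, MIC₅₀ and MIC₉₀ per species.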
# Streptococcus pneumoniae = experiment: Antibacterial activity against Streptococcus pneumoniae; in short: as §1
# Enterococcus = experiment: Antibacterial activity against Enterococcus spp; in short: as §1
# Staphylococcus aureus [1] = experiment: Antibacterial activity against methicillin-resistant Staphylococcus aureus
# In short: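 Clinical isolates (3 MRSA in a 43-strain panel). Broth microdilution per CLSI, serial 2-fold dilutions in Mueller-Hinton broth, inoculum 5 × 10⁵ CFU/mL, 35 °C for 16-20 h. MIC = lowest concentration with no visible turbidity; reported as MIC range, MIC₅₀ and MIC₉₀ across isolates.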
# Staphylococcus aureus [2] = experiment: Antibacterial activity against methicillin-susceptible Staphylococcus aureus; in short: as §1
# [3] = tested on: Staphylococcus epidermidis; experiment: Antibacterial activity against Staphylococcus epidermidis; in short: as §1
# Haemophilus influenzae = experiment: Antibacterial activity against Haemophilus influenzae; in short: as §1
SMILES,MIC50 (Streptococcus pyogenes) [µg/mL],MIC90 (Streptococcus pyogenes) [µg/mL],MIC50 (Streptococcus pneumoniae) [µg/mL],MIC90 (Streptococcus pneumoniae) [µg/mL],MIC50 (Enterococcus) [µg/mL],MIC90 (Enterococcus) [µg/mL],MIC50 (Staphylococcus aureus [1]) [µg/mL],MIC90 (Staphylococcus aureus [1]) [µg/mL],MIC50 (Staphylococcus aureus [2]) [µg/mL],MIC90 (Staphylococcus aureus [2]) [µg/mL],MIC50 [3] [µg/mL],MIC90 [3] [µg/mL],MIC50 (Haemophilus influenzae) [µg/mL],MIC90 (Haemophilus influenzae) [µg/mL]
CCOC(=O)/C=C1\NC(=O)[C@@H]1[C@@H](C)OC(=O)c1cc(O)c(O)c(O)c1,> 128,> 128,128,> 128,> 128,> 128,128,128,128,128,16,64,128,128
C[C@@H](O)[C@H]1C(=O)N/C1=C\C(=O)O,128,128,128,128,> 128,> 128,,,> 128,> 128,> 128,> 128,> 128,> 128
CCOC(=O)/C=C1\NC(=O)[C@@H]1Cl,128,128,128,128,> 128,> 128,128,128,32,64,16,32,32,32
C[C@@H](O[Si](C)(C)C(C)(C)C)[C@H]1C(=O)N/C1=C/C(=O)OCc1ccccc1,64,64,32,32,64,64,> 128,,128,> 128,128,> 128,128,128
CCOC(=O)/C=C1\NC(=O)[C@@H]1[C@@H](C)OC(=O)c1ccccc1,> 128,> 128,> 128,> 128,> 128,> 128,,,> 128,> 128,> 128,> 128,> 128,> 128
CCOC(=O)/C=C1/NC(=O)[C@@H]1[C@@H](C)O[Si](C)(C)C(C)(C)C,128,128,128,128,> 128,> 128,128,,> 128,> 128,128,128,128,128
C[C@@H](O[Si](C)(C)C(C)(C)C)[C@H]1C(=O)N/C1=C\C(=O)O,128,> 128,128,128,128,128,,,> 128,> 128,> 128,> 128,> 128,> 128
C[C@@H](O[Si](C)(C)C(C)(C)C)[C@H]1C(=O)N/C1=C\C(=O)Oc1cc(O)cc(O)c1,16,16,16,16,64,64,32,64,32,32,32,64,,
O=C(O)/C=C1\NC(=O)[C@@H]1Cl,16,128,128,128,128,> 128,128,128,32,64,64,64,64,64
CCOC(=O)/C=C1\NC(=O)[C@@H]1[C@@H](C)O[Si](C)(C)C(C)(C)C,128,128,128,128,> 128,> 128,,,> 128,> 128,> 128,> 128,128,128
CCOC(=O)/C=C1\NC(=O)[C@@H]1[C@@H](C)OC(=O)c1cc(OCc2ccccc2)c(OCc2ccccc2)c(OCc2ccccc2)c1,> 128,> 128,> 128,> 128,> 128,> 128,,,> 128,> 128,> 128,> 128,> 128,> 128
CC1(C)S[C@@H]2[C@H](NC(=O)[C@H](N)c3ccc(O)cc3)C(=O)N2[C@H]1C(=O)O [AMOXICILLIN],< 0.06,< 0.06,0.12,8,2,2,64,128,1,8,1,4,1,64
